The nature of data set [1]: Initial rates of formation of metabolic intermediate Cytochrome P-450 at compound concentration of 30 uM. It counts as ADME. The essentials:
(§1)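 Rabbit liver microsomes at 2 mg protein/mL with 0.1 mM EDTA, 37 °C, substrate 30 μM. Complex formation started with 0.4 mM NADPH and followed by dual-wavelength absorbance, 457 vs 500 nm. Initial rate is the initial slope, ΔA×10^4 per nmol P-450 per min. Extent is the plateau absorbance. Lag is the time from NADPH addition to first 457-nm chromophore. Triplicate or single runs.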

Data set [2] can be described thus: Initial rates of formation of metabolic intermediate Cytochrome P-450 at compound concentration of 7.5-180 uM. It counts as ADME. The essentials:
(§2)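 Rabbit liver microsomes at 2 mg protein/mL with 0.1 mM EDTA, 37 °C, NADPH-dependent. Substrate tested at several concentrations. ΔA457–500 nm followed against time. Rate is the initial slope per nmol P-450 per min; extent is the plateau absorbance. Runs disturbed by a transient 450-nm species were discarded.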

The nature of data set [3]: Extent rates of formation of metabolic intermediate Cytochrome P-450 at compound concentration of 30 uM. It counts as ADME. The method in brief:
as §1

Data set [4] can be described thus: Extent rates of formation of metabolic intermediate Cytochrome P-450 at compound concentration of 7.5-180 uM. It counts as ADME. The essentials: as §2
In data set [5] the target is T1, Cytochrome P450 2C19 (Homo sapiens, UniProt P33261). Kind of data set: Apparent binding affinity of compound (10.8-60.0 uM) in Cytochrome P450 binding. It counts as ADME, Oryctolagus cuniculus. Particulars: read-out: Ks.
Data set [6] is described as follows: Lag time between the addition of compound (30 uM) and the first appearance of chromophore. Type of data set: ADME. The essentials: as §1
Data set [7] in a line: Initial rates of formation of metabolic intermediate Cytochrome P-450 at compound concentration of 7.5-120 uM. Type of data set: ADME. The method in brief: as §2
The nature of data set [8]: Initial rates of formation of metabolic intermediate Cytochrome P-450 with compound concentration of 150 uM. It counts as ADME. The method in brief:
(§3)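 Cross-inhibition in NADPH-supplemented rabbit liver microsomes at 37 °C. Preincubation with amine at 30, 150 or 300 μM while 457-nm complex formation was monitored. Once it plateaued (6–8 min), racemic hydroxylamine was added at 300 μM. Initial rate and plateau extent were read from ΔA457–500 nm vs time, per nmol P-450.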

Data set [9] is described as follows: Initial rates of formation of metabolic intermediate Cytochrome P-450 with compound concentration of 30 uM. It counts as ADME. The method in brief: as §3
Data set [10] can be described thus: Initial rates of formation of metabolic intermediate Cytochrome P-450 with compound concentration of 300 uM. Type of data set: ADME. The essentials:
as §3

The target of data set [11] is T1, Cytochrome P450 2C19. The data set is described as follows: Apparent binding affinity constant of compound (1.8-60.0) for Cytochrome P450. It counts as ADME, Oryctolagus cuniculus. Particulars: read-out: Ks.
The nature of data set [12]: Extent rates of formation of metabolic intermediate Cytochrome P-450 at compound concentration of 7.5-120 uM. It counts as ADME. The method in brief: as §2

pKd: −log10 of the molar value.

T1 sequence (P33261 whole entry): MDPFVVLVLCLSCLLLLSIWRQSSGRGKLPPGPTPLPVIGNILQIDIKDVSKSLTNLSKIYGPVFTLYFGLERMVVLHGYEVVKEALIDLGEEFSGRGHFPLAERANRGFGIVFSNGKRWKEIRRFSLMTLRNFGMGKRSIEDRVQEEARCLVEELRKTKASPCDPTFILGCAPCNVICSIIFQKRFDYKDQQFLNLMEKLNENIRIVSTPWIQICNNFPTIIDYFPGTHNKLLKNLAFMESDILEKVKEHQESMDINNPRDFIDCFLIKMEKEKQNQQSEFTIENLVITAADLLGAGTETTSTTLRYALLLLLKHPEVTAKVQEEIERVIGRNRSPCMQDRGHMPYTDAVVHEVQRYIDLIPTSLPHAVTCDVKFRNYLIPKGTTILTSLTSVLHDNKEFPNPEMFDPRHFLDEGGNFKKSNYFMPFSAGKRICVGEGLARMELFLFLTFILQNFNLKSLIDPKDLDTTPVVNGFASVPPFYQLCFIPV

For the compound `COc1cc(C[C@@H](C)NO)c(OC)cc1C`, the Rate was 182 in [1], 30 in [2], 124 in data set [3] and 23 in data set [4]. Moreover, the pKd on Cytochrome P450 2C19 [5] was 4.66. In [6], this compound registered a Lag time of 0 s.

As for `COc1cc(C[C@H](C)N)c(OC)cc1C`, the Rate is recorded as 3.1 in data set [1]; 0 in data set [7]; 1.5 in data set [8]; 1.7 in data set [9]; 1.1 in data set [10]. For the same compound, the Extent in [3] was 29; in data set [12] it was 0. The pKd on Cytochrome P450 2C19 [11] was 5.22. The compound further gave a Lag time in [6] of 136 s.

Source of the values: ChEMBL document CHEMBL1121797, “Studies on chiral interactions of 1-(2,5-dimethoxy-4-methylphenyl)-2-aminopropane and the corresponding N-hydroxy metabolites with cytochrome P-450” (J Med Chem, 1981).
